Results from ChEMBL document CHEMBL1124157, “Absolute configurations and pharmacological activities of the optical isomers of fluoxetine, a selective serotonin-uptake inhibitor” (J Med Chem, 1988).

Key:
Type in all cases: functional
Mus musculus [1] = organism: Mus musculus; test: Ability to antagonize p-chloroamphetamine-induced depletion of brain serotonin in mouse
How it was run: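 Male albino mice (16–20 g), groups of five; compound given ip as aqueous solution, then 1 h later p-chloroamphetamine HCl 20.6 mg/kg ip. Decapitation 6 h after that; whole brains frozen on dry ice, stored at -15 °C, serotonin measured by HPLC with electrochemical detection. ED50 from dose-response.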

Mus musculus [2] = organism: Mus musculus; test: Antagonistic activity against acetic acid induced abdominal constriction (writhing) in mice; settings: Abdomen
How it was run: (§1)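 Male CF-1 mice (~20 g), fasted overnight, five per point, each used once. Drug given sc in distilled water, 10 mL/kg, 20 min before 0.6% acetic acid ip (10 mL/kg). Writhes counted for 10 min starting 5 min after acid. Percent inhibition versus same-day controls; ED50 by probit least-squares of log dose.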

Mus musculus [3] = test: Antagonistic activity against acetic acid induced abdominal constriction (writhing) in mice, when administered in combination with 0.2 mg/kg of morphine; settings: Abdomen; how it was run: as §1
Mus musculus [4] = organism: Mus musculus; test: Inhibition of serotonin uptake carrier in mice
Rattus norvegicus = organism: Rattus norvegicus; test: Ability to antagonize saccharin-induced drinking (palatability-induced ingestion) in rats
How it was run: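 Long-Evans hooded male rats (400–600 g, n=24), individually housed, given 2 h weekday access to 0.01 M sodium saccharin; water and chow free except 0.5 h before and during access. Drug ip, 1 mL/kg, 0.5 h before access. Intake expressed as ratio to nearest noninjection (Thursday) control, normalized to distilled-water group = 100%; mean of four to six rats; ED50 with 95% confidence limits.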

| Structure (SMILES) | ED50 (Mus musculus [1]) [mg/kg] | ED50 (Mus musculus [2]) [mg/kg] | ED50 (Mus musculus [3]) [mg/kg] | Ki (Mus musculus [4]) [nM] | ED50 (Rattus norvegicus) [mg/kg] |
| --- | --- | --- | --- | --- | --- |
| CNCC[C@H](Oc1ccc(C(F)(F)F)cc1)c1ccccc1 | 2.1 | 25.7 | 5.7 | 33 | 4.9 |
| CNCC[C@@H](Oc1ccc(C(F)(F)F)cc1)c1ccccc1 [R-FLUOXETINE] | 1.2 | 15.3 | 3.6 | 21 | 6.1 |
